# Calls of active or inactive are those of the source. The calls are words filed in the database; no cut-off is given here.
# Columns and labels:
# [1] = target: T1, Adenosine receptor A3 (Homo sapiens, UniProt P0DMS8); test: Displacement of [125I]AB-MECA from human cloned adenosine A3 receptor expressed in CHO cells; format: cell-based
# T1 sequence (P0DMS8 whole entry): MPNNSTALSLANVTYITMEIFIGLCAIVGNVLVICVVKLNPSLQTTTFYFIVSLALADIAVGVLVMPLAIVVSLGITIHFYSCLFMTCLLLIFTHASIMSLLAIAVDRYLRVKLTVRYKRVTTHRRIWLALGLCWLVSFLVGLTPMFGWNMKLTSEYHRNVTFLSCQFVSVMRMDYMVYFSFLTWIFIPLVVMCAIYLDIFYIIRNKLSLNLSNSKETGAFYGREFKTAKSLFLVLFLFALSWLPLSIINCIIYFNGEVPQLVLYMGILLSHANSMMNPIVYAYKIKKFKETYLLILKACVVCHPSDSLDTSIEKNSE
# How it was run: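 CHO cells stably expressing hA3. IC50 by non-linear regression over five displacer concentrations in triplicate, converted to Ki by Cheng-Prusoff. Ki values are means of four assays.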
# [2] = target: Adenosine receptor A2a (Homo sapiens, UniProt P29274); test: Displacement of [125I]NECA from human adenosine A2A receptor expressed in CHO cells at 10uM; format: cell-based; conditions: in the assay text read “[3H]NECA” for “[125I]NECA”
# How it was run: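 hA2A stably expressed in CHO cells. Radioligand [3H]NECA (Kd 30 nM). Percentage inhibition of specific binding measured at 10 µM.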
# [3] = species: Bos taurus; test: Displacement of [3H]CGS21680 from adenosine A2A receptor in bovine brain membrane at 10 uM; format: cell membranes
# How it was run: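 Bovine striatal membranes, [3H]CGS 21680 (Kd 14 nM). Five displacer concentrations in triplicate, non-linear regression IC50, Cheng-Prusoff Ki, four assays. Single-point data are % inhibition at 10 µM.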
# [4] = target: T1, Adenosine receptor A3; test: Antagonist activity at human […] expressed in CHO cells assessed as inhibition of NECA-induced cAMP accumulation; format: functional, cell-based
# How it was run: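 hA3-transfected CHO cells (~60,000/well, 48 h) preincubated 15 min at 37 °C with Ro 20-1724 (20 µM) and adenosine deaminase (1 U/mL). Compound (1 nM–10 µM, 15 min) added, then 100 nM NECA against 1 µM forskolin-stimulated cAMP. Stopped with 0.4 N HCl. cAMP measured by [3H]cAMP competitive binding-protein assay. Sigmoid non-linear regression; three separate experiments.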
# [5] = target: T2, Adenosine receptor A3 (Rattus norvegicus) (UniProt P28647); test: Displacement of [3H](R)-PIA from adenosine A3 receptor in Wistar rat testis membrane at 1 uM; format: cell membranes
# T2 sequence (whole entry): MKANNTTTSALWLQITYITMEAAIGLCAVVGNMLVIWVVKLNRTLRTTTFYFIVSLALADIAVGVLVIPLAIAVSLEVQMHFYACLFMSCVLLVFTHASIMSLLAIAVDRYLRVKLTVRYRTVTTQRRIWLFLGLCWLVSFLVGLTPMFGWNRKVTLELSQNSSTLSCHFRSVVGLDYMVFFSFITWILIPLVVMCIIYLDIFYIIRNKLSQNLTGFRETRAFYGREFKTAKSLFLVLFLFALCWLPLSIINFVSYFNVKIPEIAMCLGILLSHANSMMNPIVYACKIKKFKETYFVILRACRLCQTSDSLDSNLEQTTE
# How it was run: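 Wistar rat testis membranes (0.1–0.2 mg protein) with 4 nM [3H](R)-PIA in 50 mM Tris/HCl pH 7.4, 1 mM EDTA, 10 mM MgCl2, plus 150 nM DPCPX to block A1 sites. Nonspecific binding defined with 15 µM (R)-PIA. Filtration, then scintillation counting. Percent inhibition at 1 µM.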
# [6] = target: T3, Adenosine receptor A1 (Rattus norvegicus, UniProt P25099); test: Displacement of [3H]DPCPX from adenosine A1 receptor in Wistar rat cerebral cortex; format: tissue-based
# T3 sequence (P25099 whole entry): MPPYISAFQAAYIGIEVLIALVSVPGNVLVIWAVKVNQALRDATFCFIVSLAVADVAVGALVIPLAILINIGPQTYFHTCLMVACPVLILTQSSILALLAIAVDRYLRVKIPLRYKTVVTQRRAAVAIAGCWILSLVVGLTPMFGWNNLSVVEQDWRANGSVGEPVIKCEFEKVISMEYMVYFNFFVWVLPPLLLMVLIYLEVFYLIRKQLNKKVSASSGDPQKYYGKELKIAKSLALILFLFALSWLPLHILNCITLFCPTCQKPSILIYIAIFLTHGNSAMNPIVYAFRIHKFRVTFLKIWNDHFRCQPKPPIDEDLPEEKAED
# [7] = species: Rattus norvegicus; test: Inhibition of anoxic depolarization in Wistar rat cerebral ischemia model at 10 nM treated after 7 mins of oxygen and glucose deprivation; format: functional
# How it was run: (§1)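 Rat hippocampal slices (400 µm), submerged and superfused with oxygenated aCSF at 30–32 °C. OGD made with glucose-free, N2-gassed aCSF for 7 or 30 min. Drug applied 15 min before, during and 5 min after OGD; 10 nM, with 0.5 nM–1 µM tested in 30-min runs. Anoxic depolarization recorded in CA1 as negative d.c. shift, with peak time from OGD onset. Means ± SEM; unpaired two-tailed t test.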
# [8] = species: Rattus norvegicus; test: Inhibition of fEPSP amplitude in Wistar rat cerebral ischemia model at 10 nM treated after 7 mins of oxygen and glucose deprivation; format: functional
# How it was run: (§2)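 Rat hippocampal slices, CA1 stratum radiatum fEPSP evoked by 80 µs, 0.066 Hz pulses at 30–32 °C. Drug (10 nM) given 15 min before, during and 5 min after 7-min OGD (glucose-free aCSF, 95% N2–5% CO2). Amplitude expressed as % of baseline, with recovery assessed after reperfusion in oxygenated glucose aCSF. Means ± SEM.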
# [9] = species: Rattus norvegicus; test: Effect on fEPSP amplitude under normoxic condition in Wistar rat cerebral ischemia model treated before 15 mins of oxygen and glucose deprivation; format: functional; how it was run: as §2
# [10] = species: Rattus norvegicus; test: Effect on fEPSP amplitude under normoxic condition in Wistar rat cerebral ischemia model treated during oxygen and glucose deprivation; format: functional; how it was run: as §2
# [11] = species: Rattus norvegicus; test: Effect on fEPSP amplitude under normoxic condition in Wistar rat cerebral ischemia model treated after 5 mins of oxygen and glucose deprivation; format: functional; how it was run: as §2
# [12] = species: Rattus norvegicus; test: Effect on anoxic depolarization in Wistar rat cerebral ischemia model assessed as delay in appearance treated before 15 mins of oxygen and glucose deprivation; format: functional; how it was run: as §1
# [13] = species: Rattus norvegicus; test: Effect on anoxic depolarization in Wistar rat cerebral ischemia model assessed as delay in appearance treated during oxygen and glucose deprivation; format: functional; how it was run: as §1
# [14] = target: T4, Adenosine receptor A1 (Bos taurus, UniProt P28190); test: Displacement of [3H]DPCPX from adenosine A1 receptor in bovine brain membrane
# T4 sequence (P28190 whole entry): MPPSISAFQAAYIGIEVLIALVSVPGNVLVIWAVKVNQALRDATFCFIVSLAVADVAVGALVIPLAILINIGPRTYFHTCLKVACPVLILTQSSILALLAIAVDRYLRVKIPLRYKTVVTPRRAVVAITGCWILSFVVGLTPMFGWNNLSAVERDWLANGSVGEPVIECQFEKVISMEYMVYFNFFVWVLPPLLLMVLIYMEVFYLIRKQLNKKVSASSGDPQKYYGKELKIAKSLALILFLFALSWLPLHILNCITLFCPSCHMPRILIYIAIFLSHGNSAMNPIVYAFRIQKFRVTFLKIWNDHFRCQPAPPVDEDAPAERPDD
# [15] = target: T5, Adenosine receptor A1 (Homo sapiens) (UniProt P30542); test: Displacement of [3H]DPCPX from human cloned adenosine A1 receptor expressed in CHO cells at 10 uM
# T5 sequence (whole entry): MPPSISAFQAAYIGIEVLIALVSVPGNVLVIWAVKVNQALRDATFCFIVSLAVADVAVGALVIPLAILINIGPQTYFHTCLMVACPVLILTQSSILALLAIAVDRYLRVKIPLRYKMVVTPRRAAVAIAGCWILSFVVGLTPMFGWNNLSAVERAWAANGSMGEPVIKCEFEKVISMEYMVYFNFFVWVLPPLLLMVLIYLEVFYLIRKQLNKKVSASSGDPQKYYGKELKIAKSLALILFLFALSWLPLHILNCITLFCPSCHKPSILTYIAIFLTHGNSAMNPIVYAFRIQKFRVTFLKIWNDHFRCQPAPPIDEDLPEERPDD
# Sequence of Adenosine receptor A2a (P29274 whole entry): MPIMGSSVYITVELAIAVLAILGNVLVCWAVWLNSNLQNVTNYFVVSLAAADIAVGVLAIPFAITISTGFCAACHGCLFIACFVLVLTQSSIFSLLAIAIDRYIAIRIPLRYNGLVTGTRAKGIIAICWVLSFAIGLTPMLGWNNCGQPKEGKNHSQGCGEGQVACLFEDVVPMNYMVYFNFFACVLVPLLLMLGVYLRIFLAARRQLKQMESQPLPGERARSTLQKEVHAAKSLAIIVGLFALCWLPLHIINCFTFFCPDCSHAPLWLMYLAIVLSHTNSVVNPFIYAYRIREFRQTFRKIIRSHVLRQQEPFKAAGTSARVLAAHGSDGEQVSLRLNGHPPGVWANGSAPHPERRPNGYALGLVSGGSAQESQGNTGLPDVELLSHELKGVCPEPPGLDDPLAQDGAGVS
compound,measurement,setting,value
CS(=O)(=O)N(c1nc2ccccc2n2c(=O)n(-c3ccccc3)nc12)S(C)(=O)=O,Ki,[1],5.5 nM
same,Activity,[2],32%
same,Activity,[3],56%
same,EC50,[4],12 nM
same,Activity,[5],5%
same,Ki,[6],132 nM
same,Activity,[7],Active
same,Activity,[8],Active
same,Activity,[9],inactive
same,Activity,[10],inactive
same,Activity,[11],inactive
same,Activity,[12],9.3 min
same,Activity,[13],9.3 min
same,Ki,[14],36 nM
same,Activity,[15],36%
